Results: ChEMBL document CHEMBL4219167, “Disulfiram-based disulfides as narrow-spectrum antibacterial agents” (Bioorg Med Chem Lett, 2018)
Converted amounts (≈) assume the structure as drawn.

Experiments:
Staphylococcus aureus [1] = assay: Antibacterial activity against methicillin-resistant Staphylococcus aureus COL after 20 hrs by broth microdilution assay; format: functional
Staphylococcus aureus [2] = assay: Antibacterial activity against vancomycin-intermediate resistant Staphylococcus aureus AR-217 after 20 hrs by broth microdilution assay; format: functional; conditions: AR-217, 20 h
Staphylococcus aureus [3] = assay: Antibacterial activity against vancomycin-resistant Staphylococcus aureus HIP14300 after 20 hrs by broth microdilution assay; format: functional; conditions: HIP14300, 20 h
[4] = test system: Staphylococcus epidermidis; assay: Antibacterial activity against vancomycin-intermediate resistant Staphylococcus epidermidis NRS6 after 20 hrs by broth microdilution assay; format: functional; conditions: NRS6, 20 h
Streptococcus pyogenes = assay: Antibacterial activity against Streptococcus pyogenes H293 after 20 hrs by broth microdilution assay; format: functional; conditions: H293, 20 h
Streptococcus agalactiae = assay: Antibacterial activity against Streptococcus agalactiae SGBS005 after 20 hrs by broth microdilution assay; format: functional; conditions: SGBS005, 20 h
Streptococcus pneumoniae = assay: Antibacterial activity against Streptococcus pneumoniae TCH8431 after 20 hrs by broth microdilution assay; format: functional; conditions: TCH8431, 20 h
Enterococcus faecium = assay: Antibacterial activity against vancomycin-resistant Enterococcus faecium ATCC 700221 after 20 hrs by broth microdilution assay; format: functional; conditions: ATCC 700221, 20 h
In short: (§1)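 Brain heart infusion broth at 37°C; E. faecium under 5% CO2. Cells at 0.5 McFarland are diluted 1:100 and exposed to serial dilutions (DMSO stocks 1 mM or 1 mg/mL; controls in water).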

Francisella tularensis = assay: Antibacterial activity against Francisella tularensis Utah 112 after 20 hrs by broth microdilution assay; format: functional; conditions: Utah 112, 20 h
Yersinia pestis [5] = assay: Antibacterial activity against Yersinia pestis Kim D2 after 20 hrs by broth microdilution assay; format: functional; conditions: Kim D2, 20 h
Yersinia pestis [6] = assay: Antibacterial activity against Yersinia pestis Kuma D7 after 20 hrs by broth microdilution assay; format: functional; conditions: Kuma D7, 20 h
Bacillus cereus = assay: Antibacterial activity against Bacillus cereus Gibson 971 after 20 hrs by broth microdilution assay; format: functional; conditions: Gibson 971, 20 h
Corynebacterium striatum = assay: Antibacterial activity against Corynebacterium striatum FS-1 after 20 hrs by broth microdilution assay; format: functional; conditions: FS-1, 20 h
Listeria monocytogenes = assay: Antibacterial activity against Listeria monocytogenes Gibson after 20 hrs by broth microdilution assay; format: functional; in short: as §1
Micrococcus luteus = assay: Antibacterial activity against Micrococcus luteus SK58 after 20 hrs by broth microdilution assay; format: functional; conditions: SK58, 20 h
Rhodococcus erythropolis = assay: Antibacterial activity against Rhodococcus erythropolis SK121 after 20 hrs by broth microdilution assay; format: functional; conditions: SK121, 20 h
In short: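 R. erythropolis grown in brain heart infusion broth at 30°C. A 0.5 McFarland suspension diluted 1:100 is treated with serial dilutions from 1 mM or 1 mg/mL DMSO stocks; control antibiotics are in water.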

Acinetobacter baumannii = assay: Antibacterial activity against Acinetobacter baumannii AB5075 after 20 hrs by broth microdilution assay; format: functional; conditions: AB5075, 20 h
Brucella neotomae = assay: Antibacterial activity against Brucella neotomae 5K33 after 20 hrs by broth microdilution assay; format: functional; conditions: 5K33, 20 h
Burkholderia multivorans = assay: Antibacterial activity against Burkholderia multivorans CF2 after 20 hrs by broth microdilution assay; format: functional; conditions: CF2, 20 h
In short: (§2)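 Medium is tryptic soy broth, 37°C. Overnight culture is adjusted to 0.5 McFarland, diluted 1:100 and exposed to serial dilutions (test agents from 1 mM or 1 mg/mL DMSO stocks; control antibiotics in water). Incubation lasts 20 h. MIC is the lowest concentration with no visible growth.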

Burkholderia cepacia = assay: Antibacterial activity against Burkholderia cepacia UCB 717 after 20 hrs by broth microdilution assay; format: functional; conditions: UCB 717, 20 h; in short: as §2
Citrobacter freundii = assay: Antibacterial activity against Citrobacter freundii 4_7_47CFAA after 20 hrs by broth microdilution assay; format: functional
In short: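 Brucella broth, 37°C, 5% CO2. Inoculum is 0.5 McFarland diluted 1:100, with serial drug dilutions from DMSO stocks (1 mM or 1 mg/mL) and control antibiotics in water.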

Escherichia coli = assay: Antibacterial activity against Escherichia coli DC10B after 20 hrs by broth microdilution assay; format: functional; in short: as §2
Klebsiella pneumoniae = assay: Antibacterial activity against Klebsiella pneumoniae 700603 after 20 hrs by broth microdilution assay; format: functional; conditions: Klebsiella pneumoniae, 700603, 20 h; in short: as §2
Proteus mirabilis = assay: Antibacterial activity against Proteus mirabilis HM-752 after 20 hrs by broth microdilution assay; format: functional; conditions: HM-752, 20 h; in short: as §2
Pseudomonas aeruginosa = assay: Antibacterial activity against Pseudomonas aeruginosa ATCC 15442 after 20 hrs by broth microdilution assay; format: functional; conditions: ATCC 15442, 20 h; in short: as §2
Yersinia enterocolitica = assay: Antibacterial activity against Yersinia enterocolitica WA-314 after 20 hrs by broth microdilution assay; format: functional; conditions: WA-314, 20 h
In short: (§3)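 Yersinia cultured in tryptic soy broth at 28°C. A 0.5 McFarland suspension diluted 1:100 receives serial dilutions of agents from 1 mM or 1 mg/mL DMSO stocks; control antibiotics are in water.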

Shigella dysenteriae = assay: Antibacterial activity against Shigella dysenteriae Newcastle 1934 after 20 hrs by broth microdilution assay; format: functional; conditions: Newcastle 1934, 20 h; in short: as §2
Vibrio cholerae = assay: Antibacterial activity against Vibrio cholerae TS D4 after 20 hrs by Todd Hewitt broth broth microdilution method; format: functional; conditions: TS D4, 20 h
[7] = test system: Yersinia pseudotuberculosis; assay: Antibacterial activity against Yersinia pseudotuberculosis P61 after 20 hrs by broth microdilution assay; format: functional; conditions: P61, 20 h; in short: as §3
Staphylococcus aureus [8] = assay: Synergistic antibacterial activity against vancomycin-intermediate resistant Staphylococcus aureus AR-217 assessed as vancomycin MIC after 20 hrs by checkerboard microdilution assay; format: functional; conditions: AR-217, 20 h
Staphylococcus aureus [9] = assay: Synergistic antibacterial activity against vancomycin-resistant Staphylococcus aureus HIP14300 assessed as vancomycin MIC after 20 hrs by checkerboard microdilution assay; format: functional; conditions: HIP14300, 20 h
Staphylococcus aureus [10] = assay: Synergistic antibacterial activity against vancomycin-resistant Staphylococcus aureus HIP14300 after 20 hrs in presence of vancomycin by checkerboard microdilution assay; format: functional; conditions: HIP14300, 20 h
[11] = test system: Staphylococcus epidermidis; assay: Synergistic antibacterial activity against vancomycin-intermediate resistant Staphylococcus epidermidis NRS53 assessed as vancomycin MIC after 20 hrs by checkerboard microdilution assay; format: functional; conditions: NRS53, 20 h
[12] = test system: Staphylococcus epidermidis; assay: Synergistic antibacterial activity against vancomycin-intermediate resistant Staphylococcus epidermidis NRS53 after 20 hrs in presence of vancomycin by checkerboard microdilution assay; format: functional; conditions: NRS53, 20 h
[13] = test system: Staphylococcus epidermidis; assay: Antibacterial activity against vancomycin-intermediate resistant Staphylococcus epidermidis NRS53 after 20 hrs by broth microdilution assay; format: functional; conditions: NRS53, 20 h
HepG2 = assay: Cytotoxicity against human HepG2 cells assessed as reduction in cell viability after 72 hrs by MTT assay; format: cell-based; conditions: HepG2, 72 h
Staphylococcus aureus [14] = assay: Antibacterial activity against methicillin-resistant Staphylococcus aureus; format: functional
Bacillus anthracis [15] = assay: Antibacterial activity against Bacillus anthracis Ames 35 after 20 hrs by broth microdilution assay; format: functional; conditions: Ames 35, 20 h
Bacillus anthracis [16] = assay: Antibacterial activity against Bacillus anthracis Sterne 34F2 after 20 hrs by broth microdilution assay; format: functional; conditions: Sterne 34F2, 20 h
Bacillus anthracis [17] = assay: Antibacterial activity against Bacillus anthracis Weybridge after 20 hrs by broth microdilution assay; format: functional
Salmonella typhi = assay: Antibacterial activity against Salmonella typhi Ty2 after 20 hrs by Todd Hewitt broth broth microdilution method; format: functional, Salmonella enterica subsp. enterica serovar Typhi str. Ty2; conditions: Salmonella enterica
Staphylococcus aureus [18] = assay: Synergistic antibacterial activity against methicillin-resistant Staphylococcus aureus COL assessed as vancomycin MIC after 20 hrs by checkerboard microdilution assay; format: functional
Staphylococcus aureus [19] = assay: Synergistic antibacterial activity against methicillin-resistant Staphylococcus aureus COL in presence of vancomycin after 20 hrs by checkerboard microdilution assay; format: functional
Staphylococcus aureus [20] = assay: Synergistic antibacterial activity against methicillin-resistant Staphylococcus aureus COL assessed as fractional inhibitory concentration in presence of vancomycin after 20 hrs by checkerboard microdilution assay; format: functional
Staphylococcus aureus [21] = assay: Synergistic antibacterial activity against vancomycin-intermediate resistant Staphylococcus aureus AR-217 after 20 hrs in presence of vancomycin by checkerboard microdilution assay; format: functional; conditions: AR-217, 20 h
Staphylococcus aureus [22] = assay: Synergistic antibacterial activity against vancomycin-intermediate resistant Staphylococcus aureus AR-217 assessed as fractional inhibitory concentration in presence of vancomycin after 20 hrs by checkerboard microdilution assay; format: functional
Staphylococcus aureus [23] = assay: Synergistic antibacterial activity against vancomycin-resistant Staphylococcus aureus HIP14300 assessed as fractional inhibitory concentration in presence of vancomycin after 20 hrs by checkerboard microdilution assay; format: functional
[24] = test system: Staphylococcus epidermidis; assay: Synergistic antibacterial activity against vancomycin-intermediate resistant Staphylococcus epidermidis NRS53 assessed as fractional inhibitory concentration in presence of vancomycin after 20 hrs by checkerboard microdilution assay; format: functional
[25] = Selectivity index, ratio of IC50 for cytotoxicity against human HepG2 cells to MIC for antibacterial activity against methicillin-resistant Staphylococcus aureus COL; format: toxicity, cell-based; conditions: read-out: Selectivity Index
[26] = Selectivity index, ratio of IC50 for cytotoxicity against human HepG2 cells to MIC for antibacterial activity against vancomycin-intermediate resistant Staphylococcus aureus; format: toxicity, cell-based; conditions: read-out: Selectivity Index
[27] = Selectivity index, ratio of IC50 for cytotoxicity against human HepG2 cells to MIC for antibacterial activity against vancomycin-resistant Staphylococcus aureus HIP14300; format: toxicity, cell-based; conditions: read-out: Selectivity Index
[28] = rat, microsomes
[29] = rat, microsomes, 1 h

CCN(CC)C(=S)SSC(=S)N(CC)CC
MIC (Staphylococcus aureus [1]): 32 µM (≈ 9.49 µg/mL)
MIC (Staphylococcus aureus [2]): 8 µM (≈ 2.37 µg/mL)
MIC (Staphylococcus aureus [3]): 32 µM (≈ 9.49 µg/mL)
MIC [4]: 32 µM (≈ 9.49 µg/mL)
MIC (Streptococcus pyogenes): 16 µM (≈ 4.74 µg/mL)
MIC (Streptococcus agalactiae): > 32 µM
MIC (Streptococcus pneumoniae): > 32 µM
MIC (Enterococcus faecium): > 32 µM
MIC (Francisella tularensis): 32 µM (≈ 9.49 µg/mL)
MIC (Yersinia pestis [5]): 32 µM (≈ 9.49 µg/mL)
MIC (Yersinia pestis [6]): 32 µM (≈ 9.49 µg/mL)
MIC (Bacillus cereus): 4 µM (≈ 1.19 µg/mL)
MIC (Corynebacterium striatum): > 32 µM
MIC (Listeria monocytogenes): > 32 µM
MIC (Micrococcus luteus): 32 µM (≈ 9.49 µg/mL)
MIC (Rhodococcus erythropolis): 16 µM (≈ 4.74 µg/mL)
MIC (Acinetobacter baumannii): > 32 µM
MIC (Brucella neotomae): > 32 µM
MIC (Burkholderia multivorans): 32 µM (≈ 9.49 µg/mL)
MIC (Burkholderia cepacia): > 32 µM
MIC (Citrobacter freundii): > 32 µM
MIC (Escherichia coli): > 32 µM
MIC (Klebsiella pneumoniae): > 32 µM
MIC (Proteus mirabilis): > 32 µM
MIC (Pseudomonas aeruginosa): > 32 µM
MIC (Yersinia enterocolitica): > 32 µM
MIC (Shigella dysenteriae): > 32 µM
MIC (Vibrio cholerae): > 32 µM
MIC [7]: > 32 µM
MIC (Staphylococcus aureus [8]): 2 µg/mL
MIC (Staphylococcus aureus [9]): 8 µg/mL
MIC (Staphylococcus aureus [10]): 2 µg/mL
MIC [11]: 4 µg/mL
MIC [12]: 2 µg/mL
MIC [13]: 4 µg/mL (≈ 13.5 µM)
IC50 (HepG2): 38 µM
MIC (Staphylococcus aureus [14]): 4 to 32 µg/mL (≈ 13.5 to 108 µM)

CCCCCCCCSSC(=S)N(CC)CC
MIC (Staphylococcus aureus [1]): 4 µM (≈ 1.17 µg/mL)
MIC (Staphylococcus aureus [2]): 4 µM (≈ 1.17 µg/mL)
MIC (Staphylococcus aureus [3]): 4 µM (≈ 1.17 µg/mL)
MIC [4]: 4 µM (≈ 1.17 µg/mL)
MIC (Streptococcus agalactiae): 32 µM (≈ 9.39 µg/mL)
MIC (Enterococcus faecium): 8 µM (≈ 2.35 µg/mL)
MIC (Bacillus anthracis [15]): 4 µM (≈ 1.17 µg/mL)
MIC (Bacillus anthracis [16]): 2 µM (≈ 0.587 µg/mL)
MIC (Bacillus anthracis [17]): 2 µM (≈ 0.587 µg/mL)
MIC (Yersinia pestis [5]): 32 µM (≈ 9.39 µg/mL)
MIC (Yersinia pestis [6]): 32 µM (≈ 9.39 µg/mL)
MIC (Listeria monocytogenes): 4 µM (≈ 1.17 µg/mL)
MIC (Micrococcus luteus): 16 µM (≈ 4.7 µg/mL)
MIC (Acinetobacter baumannii): > 32 µM
MIC (Brucella neotomae): > 32 µM
MIC (Burkholderia multivorans): > 32 µM
MIC (Burkholderia cepacia): > 32 µM
MIC (Citrobacter freundii): > 32 µM
MIC (Escherichia coli): > 32 µM
MIC (Klebsiella pneumoniae): > 32 µM
MIC (Proteus mirabilis): > 32 µM
MIC (Pseudomonas aeruginosa): > 32 µM
MIC (Salmonella typhi): > 32 µM
MIC (Yersinia enterocolitica): > 32 µM
MIC (Shigella dysenteriae): > 32 µM
MIC (Vibrio cholerae): > 32 µM
MIC [7]: > 32 µM
MIC (Staphylococcus aureus [18]): 1 µg/mL
MIC (Staphylococcus aureus [19]): 0.25 µg/mL
FIC (Staphylococcus aureus [20]): 0.75
MIC (Staphylococcus aureus [21]): 0.25 µg/mL
FIC (Staphylococcus aureus [22]): 0.56
MIC (Staphylococcus aureus [9]): 1 µg/mL
MIC (Staphylococcus aureus [10]): 1 µg/mL
FIC (Staphylococcus aureus [23]): 0.5
MIC [11]: 2 µg/mL
MIC [12]: 1 µg/mL
FIC [24]: 0.75
MIC [13]: 2 µg/mL (≈ 6.81 µM)
IC50 (HepG2): 50 µM
selectivity ratio [25]: > 13
selectivity ratio [26]: > 13
selectivity ratio [27]: > 13
beta t1/2 [28]: 61.2 min
CLH [29]: 22.6 µL/min/mg
